The source of these data is ChEMBL document CHEMBL1152218, “New acridone-4-carboxylic acid derivatives as potential inhibitors of hepatitis C virus infection” (Bioorg Med Chem, 2008).

In data set [1] the test system is Escherichia phage T7. Description: Inhibition of T7 RNA polymerase activity assessed as blockade of DNA transcription. Put shortly: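 In vitro transcription with T7 RNA polymerase, using 0.5 µg EcoRI-cut pTZ19R carrying a 341 bp insert as template. The reaction contained 2 mM of each NTP, 1 U/µl RNase inhibitor and 12 U enzyme in 40 mM Tris-HCl pH 7.9, 6 mM MgCl2, 2 mM spermidine, 10 mM NaCl and 10 mM DTT. Incubation was 1 h at 37 °C. Products were run on 1.2% agarose with EtBr, and IC99 was obtained by band densitometry.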

Data set [2] can be described thus: Inhibition of HCV NS3 helicase activity by fluorimetric assay. The arrangement: species or system Hepacivirus hominis. Put shortly:
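Direct fluorometric assay of NS3 helicase unwinding, run at 37 °C. IC50 is the inhibitor concentration that reduces helicase activity by 50%.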

Data set [3] is described as follows: Cytotoxicity against human HuH7 cells by XTT assay. The data set is classed as cell-based, Huh-7. The essentials: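 Huh-7 cells carrying the HCV replicon were grown with serial dilutions (1 to 200 µM) for 3 days at 37 °C. XTT-PMS staining followed for 3–4 h at 37 °C. Absorbance was read at 450 nm against a 690 nm reference, with cell-free blank wells subtracted. Growth is expressed as percent of 1–2% DMSO controls, and CC50 is the concentration giving 50% growth inhibition.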
Background: Formazan colour is commonly taken as a measure of viable cells.

Data set [4] can be described thus: Binding affinity to dsRNA assessed as inhibition of ethidium bromide RNA intercalation at 20 uM by RNA migration retardation assay.
The test system of data set [5] is Hepacivirus hominis. The data set can be described thus: Inhibition of HCV NS3 helicase activity in presence of increasing concentration of double stranded DNA substrate at 5 uM. Put shortly: (§1)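 Fluorometric NS3 helicase assay at 37 °C. Inhibitor was held at a constant concentration while the dsDNA substrate concentration was increased. Activity is expressed as percent of the same reaction with DMSO in place of inhibitor.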

Data set [6] relates to Nucleic Acid. The data set can be described thus: Binding affinity to HCV con1 dsDNA assessed as inhibition of ethidium bromide DNA intercalation by DNA migration retardation assay. The data set is classed as nucleic-acid assay. Conditions: Hepacivirus hominis.
Data set [7] has as its system Hepatitis C virus. The data set can be described thus: Antiviral activity against HCV subtype 1a in Huh7 cells assessed as reduction of viral RNA replication. The data set is classed as functional, organism-based, Hepacivirus hominis. Conditions: Huh-7. The essentials: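 Subgenomic HCV replicon (luciferase) in Huh-7 cells; compounds at 1 to 200 µM, with at least three experiments and three replicates per concentration. Luminescence is expressed as percent of control wells containing 1–2% DMSO. EC50 is the concentration that reduces luminescence by 50%.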

Data set [8] is described as follows: Selectivity index, ratio of CC50 for human HuH7 cells to IC50 for HCV subtype 1a. Type of data set: functional, Huh-7. Put shortly: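 The ratio CC50/EC50 comes from the XTT cytotoxicity assay and the luciferase replicon assay, both run in replicon-bearing Huh-7 cells.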
Data set [9] concerns Hepacivirus hominis. Description: Inhibition of HCV NS3 helicase activity in presence of increasing ATP concentration. The essentials:
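Fluorometric NS3 helicase assay, run at 37 °C, with IC50 determined at each of three ATP concentrations. Activity is expressed as percent of the same reaction with DMSO in place of inhibitor.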

For data set [10], the system named is Hepacivirus hominis. The data set can be described thus: Inhibition of HCV NS3 helicase activity in presence of increasing concentration of double stranded DNA substrate at 33 uM. The essentials:
as §1

A short description of data set [11]: Binding affinity to dsRNA assessed as inhibition of ethidium bromide RNA intercalation by RNA migration retardation assay.
The subject of data set [12] is Nucleic Acid. Description: Binding affinity to HCV con1 dsDNA assessed as inhibition of ethidium bromide DNA intercalation at 500 uM by DNA migration retardation assay. Type of data set: nucleic-acid assay. Conditions: Hepacivirus hominis.
Data set [13] concerns Hepacivirus hominis. The data set can be described thus: Inhibition of HCV NS3 helicase activity in presence of increasing concentration of double stranded DNA substrate at 10 uM. Put shortly: as §1

pEC50, pIC50: −log10 of the molar value. The source made the active and inactive calls. The rule behind the calls is not given here.

In general, IC99 refers to the concentration needed for an effect of 99%. For orientation: pIC50 means −log10 of the IC50, conventionally taken in molar units. A higher pIC50 goes with a small IC50. Broadly, the CC50 is the concentration at which the toxic effect on the cells reaches its halfway point. A lower CC50 goes with greater toxicity to the cells. For orientation: pEC50 means −log10 of the EC50, conventionally taken in molar units.

As to `CN(C)CCNC(=O)c1cccc2c(=O)c3ccccc3[nH]c12`, the IC99 in [1] is 80 µM. Also, in data set [2], the negative logarithm of the IC50 (pIC50) was less than 4.00.
The molecule `O=C(Nc1ccccn1)c1cccc2c(=O)c3ccccc3[nH]c12` had a CC50 in data set [3] of 412 µM. Also, the IC99 in [1] was found to be 40 µM. For the same molecule, the outcome in [4] and in [6] was Active. Further, the outcome in [5] was inactive. Further, the pEC50 in data set [7] is 4.99. The molecule further showed a pIC50 in [2] of 5.42. Further, in data set [8], the “Ratio CC50/EC50” value turned out to be 40.5.
With `[N-]=[N+]=N[C@]1(CO)O[C@@H](n2ccc(N)nc2=O)[C@H](O)[C@@H]1O` [4'-AZIDOCYTIDINE], in data set [7], the pEC50 is 5.85.
With `O=C(c1cccc2c(=O)c3ccccc3[nH]c12)N1CCCCC1`, the IC99 in data set [1] was greater than 100 µM. The pIC50 in data set [2] was less than 4.00.
The molecule `Cc1ccccc1NC(=O)c1cccc2c(=O)c3ccccc3[nH]c12` came in with a CC50 in data set [3] of 99.3 µM. In [1], the IC99 came to 80 µM. In addition, the pEC50 in [7] was 4.72. The pIC50 in data set [2] was less than 4.00. Moreover, in data set [8], the “Ratio CC50/EC50” value turned out to be 5.2.
Consider `Cc1ccnc(NC(=O)c2cccc3c(=O)c4ccccc4[nH]c23)c1`, for which the outcome in data set [9] and in data set [5] was inactive. This molecule displayed a CC50 in [3] of 7 µM. Besides, the IC99 in data set [1] was 40 µM. The pEC50 in data set [7] is 5.19. The same molecule had a pIC50 in [2] of 5.21. For the same molecule, the “Ratio CC50/EC50” value in [8] is recorded as 1.1.
In [3], `O=C(NCc1ccccn1)c1cccc2c(=O)c3ccccc3[nH]c12` gave a CC50 of 10.2 µM. In addition, the IC99 in [1] is greater than 100 µM. Besides, in data set [4], the result was inactive. Besides, in [7], the pEC50 was 5.37. Further, the pIC50 in data set [2] was less than 4.00. Further, the “Ratio CC50/EC50” value in data set [8] was found to be 2.4.
On to `O=C(Nc1ccccc1)c1cccc2c(=O)c3ccccc3[nH]c12`, for which the CC50 in data set [3] was found to be 90.9 µM. In addition, the IC99 in data set [1] worked out at 40 µM. In [7], the pEC50 is 4.89. In data set [2], this molecule gave a negative-log IC50 (pIC50) of less than 4.00. In addition, in data set [8], the “Ratio CC50/EC50” value is 7.1.
In [3], `Cc1cccnc1NC(=O)c1cccc2c(=O)c3ccccc3[nH]c12` displayed a CC50 of 39.2 µM. Besides, in data set [1], the IC99 stood at 80 µM. For the same molecule, the outcome in data set [4] and in [6] was Active. In addition, the pEC50 in [7] was 4.95. The pIC50 in data set [2] was 4.69. The “Ratio CC50/EC50” value in data set [8] was found to be 3.5. Besides, in data set [10], the result was inactive.
In data set [3], `Cc1cccc(NC(=O)c2cccc3c(=O)c4ccccc4[nH]c23)c1` showed a cytotoxic concentration (CC50) of 5.5 µM. Besides, the IC99 in data set [1] was determined as 40 µM. Also, the result in data set [11] and in data set [4] was inactive. For the same molecule, the pEC50 in data set [7] is 5.25. In data set [2], this molecule had a pIC50 of less than 4.00. In addition, the “Ratio CC50/EC50” value in [8] is 1.
With `O=C(c1cccc2c(=O)c3ccccc3[nH]c12)N1CCOCC1`, the IC99 in data set [1] was greater than 100 µM. The molecule also showed a pIC50 in data set [2] of less than 4.00.
The molecule `Cc1ccc(NC(=O)c2cccc3c(=O)c4ccccc4[nH]c23)cc1` displayed a CC50 in data set [3] greater than 100 µM. In addition, the IC99 in [1] is 10 µM. Moreover, the result in [11], in [4] and in data set [12] was inactive. Further, the pEC50 in data set [7] was less than 4.00. Also, in [2], the pIC50 was less than 4.00.
Consider `O=C(NCCCN1CCOCC1)c1cccc2c(=O)c3ccccc3[nH]c12`, for which the IC99 in data set [1] was greater than 100 µM. This molecule also gave a pIC50 in [2] of less than 4.00.
For `O=C(Nc1ccncc1)c1cccc2c(=O)c3ccccc3[nH]c12`, it took 175 µM to reach half-maximal cytotoxicity in data set [3] (CC50). Further, the IC99 in data set [1] stood at 20 µM. The outcome in [4] and in data set [6] was Active. In addition, the outcome in [13] was inactive. For the same molecule, the pEC50 in data set [7] is 5.05. In addition, the pIC50 in [2] is 5.05. Besides, the “Ratio CC50/EC50” value in [8] turned out to be 19.4.
